# Results from ChEMBL document CHEMBL3734675, “Synthesis, antimycobacterial and antibacterial activity of fluoroquinolone derivatives containing an 3-alkoxyimino-4-(cyclopropylanimo)methylpyrrolidine moiety” (2015).
# How the values were obtained:
# Type in all cases: functional
# Escherichia coli [1] = assay: Antibacterial activity against Escherichia coli ATCC 25922 after 18 to 24 hrs by two-fold serial dilution method
# Summary of the method: (§1)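 Twofold serial dilution in agar media against Gram-positive and Gram-negative strains. Plates incubated at 35 °C for 18–24 h. MIC read as the lowest compound concentration giving complete inhibition of bacterial growth.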
# Escherichia coli [2] = assay: Antibacterial activity against extended-spectrum beta-lactamase producing Escherichia coli 14-1 after 18 to 24 hrs by two-fold serial dilution method; summary of the method: as §1
# Escherichia coli [3] = assay: Antibacterial activity against extended-spectrum beta-lactamase producing Escherichia coli 14-2 after 18 to 24 hrs by two-fold serial dilution method; summary of the method: as §1
# Escherichia coli [4] = assay: Antibacterial activity against Escherichia coli 14-1 after 18 to 24 hrs by two-fold serial dilution method; summary of the method: as §1
# Escherichia coli [5] = assay: Antibacterial activity against Escherichia coli 14-2 after 18 to 24 hrs by two-fold serial dilution method; summary of the method: as §1
# Klebsiella pneumoniae [6] = assay: Antibacterial activity against extended-spectrum beta-lactamase producing Klebsiella pneumoniae 14-17 after 18 to 24 hrs by two-fold serial dilution method; summary of the method: as §1
# Klebsiella pneumoniae [7] = assay: Antibacterial activity against extended-spectrum beta-lactamase producing Klebsiella pneumoniae 14-18 after 18 to 24 hrs by two-fold serial dilution method; summary of the method: as §1
# Klebsiella pneumoniae [8] = assay: Antibacterial activity against extended-spectrum beta-lactamase producing Klebsiella pneumoniae 14-19 after 18 to 24 hrs by two-fold serial dilution method; summary of the method: as §1
# Klebsiella pneumoniae [9] = assay: Antibacterial activity against Klebsiella pneumoniae 14-1 after 18 to 24 hrs by two-fold serial dilution method; summary of the method: as §1
# Klebsiella pneumoniae [10] = assay: Antibacterial activity against Klebsiella pneumoniae 14-2 after 18 to 24 hrs by two-fold serial dilution method; summary of the method: as §1
# Klebsiella pneumoniae [11] = assay: Antibacterial activity against Klebsiella pneumoniae 14-3 after 18 to 24 hrs by two-fold serial dilution method; summary of the method: as §1
# Klebsiella pneumoniae [12] = assay: Antibacterial activity against Klebsiella pneumoniae 14-4 after 18 to 24 hrs by two-fold serial dilution method; summary of the method: as §1
# Pseudomonas aeruginosa [13] = assay: Antibacterial activity against Pseudomonas aeruginosa ATCC 27853 after 18 to 24 hrs by two-fold serial dilution method; summary of the method: as §1
# Pseudomonas aeruginosa [14] = assay: Antibacterial activity against Pseudomonas aeruginosa 14-9 after 18 to 24 hrs by two-fold serial dilution method; summary of the method: as §1
# Pseudomonas aeruginosa [15] = assay: Antibacterial activity against Pseudomonas aeruginosa 14-14 after 18 to 24 hrs by two-fold serial dilution method; summary of the method: as §1
# Pseudomonas aeruginosa [16] = assay: Antibacterial activity against Pseudomonas aeruginosa 14-15 after 18 to 24 hrs by two-fold serial dilution method; summary of the method: as §1
# Pseudomonas aeruginosa [17] = assay: Antibacterial activity against Pseudomonas aeruginosa 14-16 after 18 to 24 hrs by two-fold serial dilution method; summary of the method: as §1
# Staphylococcus aureus [18] = assay: Antibacterial activity against Staphylococcus aureus CMCC 26003 after 18 to 24 hrs by two-fold serial dilution method; summary of the method: as §1
# Staphylococcus aureus [19] = assay: Antibacterial activity against methicillin-sensitive Staphylococcus aureus 14-1 after 18 to 24 hrs by two-fold serial dilution method; summary of the method: as §1
# Staphylococcus aureus [20] = assay: Antibacterial activity against methicillin-sensitive Staphylococcus aureus 14-3 after 18 to 24 hrs by two-fold serial dilution method; summary of the method: as §1
# Staphylococcus aureus [21] = assay: Antibacterial activity against methicillin-sensitive Staphylococcus aureus 14-4 after 18 to 24 hrs by two-fold serial dilution method; summary of the method: as §1
# Staphylococcus aureus [22] = assay: Antibacterial activity against methicillin-resistant Staphylococcus aureus 14-4 after 18 to 24 hrs by two-fold serial dilution method
# Summary of the method: (§2)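 Agar media, standard twofold serial dilution. MIC is the lowest concentration giving complete inhibition of bacterial growth after incubation at 35 °C for 18–24 h. Ciprofloxacin and levofloxacin were run as comparators.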
# Staphylococcus aureus [23] = assay: Antibacterial activity against methicillin-resistant Staphylococcus aureus 14-5 after 18 to 24 hrs by two-fold serial dilution method; summary of the method: as §2
# [24] = system: Staphylococcus epidermidis; assay: Antibacterial activity against methicillin-sensitive Staphylococcus epidermidis 14-2 after 18 to 24 hrs by two-fold serial dilution method; summary of the method: as §1
# [25] = system: Staphylococcus epidermidis; assay: Antibacterial activity against methicillin-resistant Staphylococcus epidermidis 14-21 after 18 to 24 hrs by two-fold serial dilution method; summary of the method: as §2
# [26] = system: Staphylococcus epidermidis; assay: Antibacterial activity against methicillin-resistant Staphylococcus epidermidis 14-22 after 18 to 24 hrs by two-fold serial dilution method; summary of the method: as §2
# [27] = system: Staphylococcus epidermidis; assay: Antibacterial activity against methicillin-resistant Staphylococcus epidermidis 14-37 after 18 to 24 hrs by two-fold serial dilution method; summary of the method: as §2
# [28] = system: Staphylococcus epidermidis; assay: Antibacterial activity against methicillin-resistant Staphylococcus epidermidis 14-39 after 18 to 24 hrs by two-fold serial dilution method; summary of the method: as §2
# Streptococcus pneumoniae = assay: Antibacterial activity against methicillin-resistant Streptococcus pneumoniae ATCC 19615 after 18 to 24 hrs by two-fold serial dilution method; summary of the method: as §2
# Enterococcus faecium [29] = assay: Antibacterial activity against Enterococcus faecium 14-2 after 18 to 24 hrs by two-fold serial dilution method; summary of the method: as §1
# Enterococcus faecium [30] = assay: Antibacterial activity against Enterococcus faecium 14-5 after 18 to 24 hrs by two-fold serial dilution method; summary of the method: as §1
# Enterococcus faecium [31] = assay: Antibacterial activity against Enterococcus faecium 14-6 after 18 to 24 hrs by two-fold serial dilution method; summary of the method: as §1
# Enterococcus faecalis [32] = assay: Antibacterial activity against Enterococcus faecalis 14-1 after 18 to 24 hrs by two-fold serial dilution method; summary of the method: as §1
# Enterococcus faecalis [33] = assay: Antibacterial activity against Enterococcus faecalis 14-2 after 18 to 24 hrs by two-fold serial dilution method; summary of the method: as §1
# Staphylococcus aureus [34] = assay: Potency index, ratio of ciprofloxacin MIC to compound MIC for methicillin-resistant Staphylococcus aureus 14-4
# Staphylococcus aureus [35] = assay: Potency index, ratio of ciprofloxacin MIC to compound MIC for methicillin-resistant Staphylococcus aureus 14-5
# [36] = system: Staphylococcus epidermidis; assay: Potency index, ratio of ciprofloxacin MIC to compound MIC for methicillin-resistant Staphylococcus epidermidis 14-21
# [37] = system: Staphylococcus epidermidis; assay: Potency index, ratio of ciprofloxacin MIC to compound MIC for methicillin-resistant Staphylococcus epidermidis 14-22
# [38] = system: Staphylococcus epidermidis; assay: Potency index, ratio of ciprofloxacin MIC to compound MIC for methicillin-resistant Staphylococcus epidermidis 14-37
# [39] = system: Staphylococcus epidermidis; assay: Potency index, ratio of ciprofloxacin MIC to compound MIC for methicillin-resistant Staphylococcus epidermidis 14-39
# Enterococcus faecium [40] = assay: Potency index, ratio of ciprofloxacin MIC to compound MIC for Enterococcus faecium 14-2
# Enterococcus faecium [41] = assay: Potency index, ratio of ciprofloxacin MIC to compound MIC for Enterococcus faecium 14-5
# Enterococcus faecium [42] = assay: Potency index, ratio of ciprofloxacin MIC to compound MIC for Enterococcus faecium 14-6
# Enterococcus faecalis [43] = assay: Potency index, ratio of ciprofloxacin MIC to compound MIC for Enterococcus faecalis 14-1
# Enterococcus faecalis [44] = assay: Potency index, ratio of ciprofloxacin MIC to compound MIC for Enterococcus faecalis 14-2
# Staphylococcus aureus [45] = assay: Potency index, ratio of levofloxacin MIC to compound MIC for methicillin-resistant Staphylococcus aureus 14-4
# Staphylococcus aureus [46] = assay: Potency index, ratio of levofloxacin MIC to compound MIC for methicillin-resistant Staphylococcus aureus 14-5
# [47] = system: Staphylococcus epidermidis; assay: Potency index, ratio of levofloxacin MIC to compound MIC for methicillin-resistant Staphylococcus epidermidis 14-21
# [48] = system: Staphylococcus epidermidis; assay: Potency index, ratio of levofloxacin MIC to compound MIC for methicillin-resistant Staphylococcus epidermidis 14-22
# [49] = system: Staphylococcus epidermidis; assay: Potency index, ratio of levofloxacin MIC to compound MIC for methicillin-resistant Staphylococcus epidermidis 14-37
# [50] = system: Staphylococcus epidermidis; assay: Potency index, ratio of levofloxacin MIC to compound MIC for methicillin-resistant Staphylococcus epidermidis 14-39
# Enterococcus faecium [51] = assay: Potency index, ratio of levofloxacin MIC to compound MIC for Enterococcus faecium 14-2
# Enterococcus faecium [52] = assay: Potency index, ratio of levofloxacin MIC to compound MIC for Enterococcus faecium 14-5
# Enterococcus faecium [53] = assay: Potency index, ratio of levofloxacin MIC to compound MIC for Enterococcus faecium 14-6
# Enterococcus faecalis [54] = assay: Potency index, ratio of levofloxacin MIC to compound MIC for Enterococcus faecalis 14-1
# Enterococcus faecalis [55] = assay: Potency index, ratio of levofloxacin MIC to compound MIC for Enterococcus faecalis 14-2
smiles,measurement,setting,value
O=C(O)c1cn2c3c(c(N4C/C(=N/OCc5ccccc5)C(CNC5CC5)C4)c(F)cc3c1=O)OC[C@@H]2CF (stereo partly specified),MIC,Escherichia coli [1],1 µg/mL
same,MIC,Escherichia coli [2],4 µg/mL
same,MIC,Escherichia coli [3],> 64 µg/mL
same,MIC,Escherichia coli [4],> 64 µg/mL
same,MIC,Escherichia coli [5],> 64 µg/mL
same,MIC,Klebsiella pneumoniae [6],64 µg/mL
same,MIC,Klebsiella pneumoniae [7],32 µg/mL
same,MIC,Klebsiella pneumoniae [8],32 µg/mL
same,MIC,Klebsiella pneumoniae [9],64 µg/mL
same,MIC,Klebsiella pneumoniae [10],32 µg/mL
same,MIC,Klebsiella pneumoniae [11],64 µg/mL
same,MIC,Klebsiella pneumoniae [12],> 64 µg/mL
same,MIC,Pseudomonas aeruginosa [13],32 µg/mL
same,MIC,Pseudomonas aeruginosa [14],32 µg/mL
same,MIC,Pseudomonas aeruginosa [15],64 µg/mL
same,MIC,Pseudomonas aeruginosa [16],64 µg/mL
same,MIC,Pseudomonas aeruginosa [17],32 µg/mL
same,MIC,Staphylococcus aureus [18],< 0.008 µg/mL
same,MIC,Staphylococcus aureus [19],1 µg/mL
same,MIC,Staphylococcus aureus [20],0.015 µg/mL
same,MIC,Staphylococcus aureus [21],0.03 µg/mL
same,MIC,Staphylococcus aureus [22],2 µg/mL
same,MIC,Staphylococcus aureus [23],4 µg/mL
same,MIC,[24],8 µg/mL
same,MIC,[25],2 µg/mL
same,MIC,[26],2 µg/mL
same,MIC,[27],2 µg/mL
same,MIC,[28],2 µg/mL
same,MIC,Streptococcus pneumoniae,0.125 µg/mL
same,MIC,Enterococcus faecium [29],1 µg/mL
same,MIC,Enterococcus faecium [30],8 µg/mL
same,MIC,Enterococcus faecium [31],8 µg/mL
same,MIC,Enterococcus faecalis [32],1 µg/mL
same,MIC,Enterococcus faecalis [33],0.25 µg/mL
same,Ratio,Staphylococcus aureus [34],2
same,Ratio,Staphylococcus aureus [35],2
same,Ratio,[36],2
same,Ratio,[37],2
same,Ratio,[38],2
same,Ratio,[39],2
same,Ratio,Enterococcus faecium [40],2
same,Ratio,Enterococcus faecium [41],2
same,Ratio,Enterococcus faecium [42],2
same,Ratio,Enterococcus faecalis [43],2
same,Ratio,Enterococcus faecalis [44],2
same,Ratio,Staphylococcus aureus [45],2
same,Ratio,Staphylococcus aureus [46],2
same,Ratio,[47],2
same,Ratio,[48],2
same,Ratio,[49],2
same,Ratio,[50],2
same,Ratio,Enterococcus faecium [51],2
same,Ratio,Enterococcus faecium [52],2
same,Ratio,Enterococcus faecium [53],2
same,Ratio,Enterococcus faecalis [54],2
same,Ratio,Enterococcus faecalis [55],2
